One data set deals with T1, Toll-like receptor 7 (Homo sapiens, UniProt Q9NYK1).
T1 sequence (Q9NYK1 whole entry): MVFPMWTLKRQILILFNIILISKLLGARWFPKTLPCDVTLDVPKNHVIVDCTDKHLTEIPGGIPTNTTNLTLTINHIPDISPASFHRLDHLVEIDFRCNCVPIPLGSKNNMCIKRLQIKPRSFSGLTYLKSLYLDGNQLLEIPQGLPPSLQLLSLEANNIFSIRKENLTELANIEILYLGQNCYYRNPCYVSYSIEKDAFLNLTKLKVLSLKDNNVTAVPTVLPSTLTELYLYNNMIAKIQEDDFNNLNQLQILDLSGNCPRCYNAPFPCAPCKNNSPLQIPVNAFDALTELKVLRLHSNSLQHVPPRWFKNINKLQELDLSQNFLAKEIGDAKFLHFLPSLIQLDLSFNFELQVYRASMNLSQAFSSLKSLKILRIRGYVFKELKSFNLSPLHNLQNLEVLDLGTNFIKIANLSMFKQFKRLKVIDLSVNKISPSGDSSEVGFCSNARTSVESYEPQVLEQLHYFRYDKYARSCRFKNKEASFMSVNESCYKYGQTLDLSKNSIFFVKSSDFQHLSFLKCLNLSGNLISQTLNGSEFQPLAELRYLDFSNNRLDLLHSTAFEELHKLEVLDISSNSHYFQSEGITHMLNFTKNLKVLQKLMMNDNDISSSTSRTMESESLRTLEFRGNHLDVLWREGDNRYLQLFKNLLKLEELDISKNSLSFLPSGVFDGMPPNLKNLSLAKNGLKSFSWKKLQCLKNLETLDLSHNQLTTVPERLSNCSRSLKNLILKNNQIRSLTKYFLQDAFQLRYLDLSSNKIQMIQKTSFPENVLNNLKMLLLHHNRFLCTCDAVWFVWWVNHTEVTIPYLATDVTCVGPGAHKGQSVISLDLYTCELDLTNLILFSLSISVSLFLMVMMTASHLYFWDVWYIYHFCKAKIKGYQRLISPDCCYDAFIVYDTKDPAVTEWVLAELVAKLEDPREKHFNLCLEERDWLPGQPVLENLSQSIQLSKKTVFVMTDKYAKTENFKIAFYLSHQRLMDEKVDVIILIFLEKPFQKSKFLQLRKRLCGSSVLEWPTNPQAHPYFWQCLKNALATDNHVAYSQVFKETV
The data set is described as follows: Agonist activity at human TLR7 expressed in HEK293 cells coexpressing pNiFty2-SEAP reporter by reporter gene assay. Format: functional, cell-based. An outline of the steps: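 HEK293 cells stably transfected with human TLR7 and an NF-kB-driven SEAP reporter; agonist activity read as reporter output and expressed as EC50.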

Data set [1] in a line: Half life in human plasma by […] analysis.
A short description of data set [2]: Half life in rat plasma by […] analysis. Format: ADME, cell-free.
In data set [3] the test system is PBMC. The data set can be described thus: Induction of type 1 IFN secretion in human PBMC at 30 nM after 18 hrs by ELISA. Format: cell-based. The settings on record: 0.03 µM.
The target of a further data set is T2, Toll-like receptor 8 (Homo sapiens, UniProt Q9NR97).
T2 sequence (Q9NR97 whole entry): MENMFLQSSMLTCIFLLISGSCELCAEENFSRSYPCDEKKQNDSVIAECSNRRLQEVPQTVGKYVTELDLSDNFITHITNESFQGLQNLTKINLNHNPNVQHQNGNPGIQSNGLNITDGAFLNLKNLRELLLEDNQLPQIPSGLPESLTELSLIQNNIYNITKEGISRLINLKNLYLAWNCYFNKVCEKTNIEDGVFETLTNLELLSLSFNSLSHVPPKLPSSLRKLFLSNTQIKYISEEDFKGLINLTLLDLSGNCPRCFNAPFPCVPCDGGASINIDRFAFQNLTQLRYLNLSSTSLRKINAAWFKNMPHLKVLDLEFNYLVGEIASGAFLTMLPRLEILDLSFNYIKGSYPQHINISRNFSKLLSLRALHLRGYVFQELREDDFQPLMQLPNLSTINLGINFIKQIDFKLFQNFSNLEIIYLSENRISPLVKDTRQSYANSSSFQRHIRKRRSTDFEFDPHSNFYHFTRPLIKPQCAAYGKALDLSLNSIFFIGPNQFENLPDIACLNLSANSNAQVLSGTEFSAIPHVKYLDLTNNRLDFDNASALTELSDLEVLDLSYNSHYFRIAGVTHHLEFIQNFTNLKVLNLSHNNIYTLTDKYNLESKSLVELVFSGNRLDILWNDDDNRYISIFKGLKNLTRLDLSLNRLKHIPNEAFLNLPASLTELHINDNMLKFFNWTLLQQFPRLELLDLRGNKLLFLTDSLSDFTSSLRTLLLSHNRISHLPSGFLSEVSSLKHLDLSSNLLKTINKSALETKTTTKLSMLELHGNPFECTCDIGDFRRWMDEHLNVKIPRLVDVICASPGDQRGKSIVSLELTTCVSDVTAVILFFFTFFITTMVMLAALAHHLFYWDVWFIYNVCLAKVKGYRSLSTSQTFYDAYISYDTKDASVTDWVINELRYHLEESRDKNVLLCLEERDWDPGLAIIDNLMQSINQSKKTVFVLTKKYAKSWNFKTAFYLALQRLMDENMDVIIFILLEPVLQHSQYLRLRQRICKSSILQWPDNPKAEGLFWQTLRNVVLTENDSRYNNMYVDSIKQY
The data set is described as follows: Agonist activity at TLR8. The format is functional.

The subject of data set [4] is PBMC. The data set can be described thus: Induction of type 1 IFN secretion in human PBMC at 3 nM after 18 hrs by ELISA. The settings on record: 0.003 µM. The format is cell-based. A general note: ELISA stands for enzyme-linked immunosorbent assay.
In data set [5] the test system is PBMC. The data set can be described thus: Induction of type 1 IFN secretion in human PBMC at 300 nM after 18 hrs by ELISA. Format: cell-based. The settings on record: 0.3 µM.
The test system of data set [6] is Rattus norvegicus. The data set can be described thus: Antiinflammatory activity in ovalbumin and […] hydroxide adjuvant-sensitized intratracheally dosed Brown Norway rat assessed as inhibition of allergen-induced eosinophils influx administered 2 hrs before allergen challenge measured after 24 hrs. The format is functional, organism-based.
Data set [7] relates to PBMC. The data set can be described thus: Induction of type 1 IFN secretion in human PBMC at 1000 nM after 18 hrs by ELISA. Format: cell-based. The settings on record: 1 µM.
The subject of data set [8] is PBMC. The data set can be described thus: Induction of type 1 IFN secretion in human PBMC at 10 nM after 18 hrs by ELISA. The settings on record: 0.01 µM. The format is cell-based.
The subject of data set [9] is PBMC. The data set can be described thus: Induction of type 1 IFN secretion in human PBMC at 100 nM after 18 hrs by ELISA. Format: cell-based. The settings on record: 0.1 µM.
Data set [10] has as its system PBMC. The data set can be described thus: Induction of type 1 IFN secretion in human PBMC at 10000 nM after 18 hrs by ELISA. The format is cell-based. To be noted: 10 µM. An outline of the steps:
(§1)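 Human peripheral blood mononuclear cells incubated with compound; IFN in culture supernatants quantified by human ELISA.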

For data set [11], the system named is PBMC. The data set can be described thus: Induction of type 1 IFN secretion in human PBMC at 3000 nM after 18 hrs by ELISA. The settings on record: 3 µM. The format is cell-based. In outline: as §1
The subject of data set [12] is Rattus norvegicus. The data set is described as follows: Antiinflammatory activity in ovalbumin and […] hydroxide adjuvant-sensitized Brown Norway rat assessed as inhibition of allergen-induced eosinophils influx at 1 mg/kg, intratracheally administered 2 hrs before allergen challenge measured after 24 hrs. Format: functional, organism-based. The arrangement: dose 1 mg/kg.

Data set [13] deals with Rattus norvegicus. The data set is described as follows: Induction of IFN secretion in Brown Norway rat plasma at up to 10 mg/kg, intratracheally measured after 2 to 24 hrs by CPE reduction assay. The settings on record: in vivo, inhaled_or_intranasal. Further details: dose 10 mg/kg, route endotracheal. Format: organism-based.
Data set [14] deals with Rattus norvegicus. The data set can be described thus: Induction of IFN secretion in Brown Norway rat plasma at 0.1 mg/kg, intratracheally measured after 2 to 24 hrs by CPE reduction assay. The settings on record: in vivo, inhaled_or_intranasal. Format: organism-based. Further details: dose 0.1 mg/kg, route endotracheal.

In ChEMBL document CHEMBL1156980, “Synthesis and biological evaluation of 8-oxoadenine derivatives as toll-like receptor 7 agonists introducing the antedrug concept” (J Med Chem, 2010) one finds EC50, half-life and Activity data, which are given here for 17 compounds.

pEC50: −log10 of the molar value. Calls of active or inactive are those of the source.

On to `CCCCOc1nc(N)c2[nH]c(=O)n(Cc3cc(CC(=O)OC)ccc3OC)c2n1`, for which, at Toll-like receptor 7, the negative-log EC50 (pEC50) (usually the negative decadic logarithm of the EC50, by convention in mol/L) is 6.97. The half-life (usually the time needed for the level to fall by half in the phase considered) in data set [1] was found to be 98 min.

`CCCCOc1nc(N)c2[nH]c(=O)n(Cc3ccccc3C(=O)OC)c2n1` gave a pEC50 at Toll-like receptor 7 of 6.22. This compound also came in with a half-life in data set [1] of over 98 min.

The compound `CCCCOc1nc(N)c2[nH]c(=O)n(Cc3ccccc3CC(=O)OC)c2n1` gave a negative logarithm of the EC50 (pEC50) on Toll-like receptor 7 of 6.33. The compound also came in with a half-life in data set [1] of over 98 min.

With `CCCCOc1nc(N)c2[nH]c(=O)n(Cc3cccc(CC(=O)OC)c3)c2n1`, the values for the half-life in data set [2] and in data set [1] were under 0.04 min and 2.6 min, respectively. Moreover, the Activity is 4.71 nM in the data set on PBMC [3]; under 1.25 nM with PBMC [4]; 8.37 nM in the data set on PBMC [5]; “Dose-dependent effect” in the data set on Rattus norvegicus [6]; 6.2 nM in the data set with PBMC [7]; 1.61 nM with PBMC [8]. In the data set on PBMC [9], this compound yielded an Activity of 8.17 nM. The pEC50 at Toll-like receptor 7 was 7.30; on Toll-like receptor 8, under 5.00.

The compound `COCCOc1nc(N)c2[nH]c(=O)n(Cc3cccc(CC(=O)OC)c3)c2n1` showed a negative logarithm of the EC50 (pEC50) at Toll-like receptor 7 of 6.51. Further, the half-life in data set [1] was 1.4 min.

As for `CCCCOc1nc(N)c2[nH]c(=O)n(Cc3ccc(F)c(CC(=O)OC)c3)c2n1`, the pEC50 on Toll-like receptor 7 was 7.59. In data set [1], the half-life was determined as 13.1 min.

On Toll-like receptor 7, `CCCCOc1nc(N)c2[nH]c(=O)n(Cc3ccc(OC)c(CC(=O)OC)c3)c2n1` showed a negative-log EC50 (pEC50) of 8.09. The half-life in data set [1] was over 98 min.

For `CCCCOc1nc(N)c2[nH]c(=O)n(Cc3cccc(CC(=O)O)c3)c2n1`, the Activity is under 1.25 nM in the data set on PBMC [3]; 1.25 nM in the data set with PBMC [10]; 1.25 nM in the data set on PBMC [11]; under 1.25 nM with PBMC [5]; under 1.25 nM in the data set with PBMC [7]; under 1.25 nM in the data set on PBMC [9].

Compound `CCCCOc1nc(N)c2[nH]c(=O)n(Cc3ccc(C(=O)OC)cc3)c2n1` gave a negative-log EC50 (pEC50) on Toll-like receptor 7 of 7.14. In data set [1], this compound gave a half-life of over 98 min.

Turning to `CCCCOc1nc(N)c2[nH]c(=O)n(Cc3cccc(CCC(=O)OC)c3)c2n1`, the negative logarithm of the EC50 (pEC50) on Toll-like receptor 7 is 7.06. Also, the half-life in data set [1] is over 98 min.

Regarding `CCOCc1nc2c(N)nc3ccccc3c2n1CC(C)(C)O` [RESIQUIMOD], the Activity in the data set with PBMC [3] was 1.25 nM; in the data set on PBMC [5] it was 7.26 nM; with PBMC [7], 7.75 nM; with PBMC [8], under 1.25 nM; with Rattus norvegicus [13], “Non-toxic”; with Rattus norvegicus [14], “Toxic”. The same compound displayed an Activity with PBMC [9] of 5.61 nM. For the same compound, the result in the data set with Rattus norvegicus [12] was Active.

Compound `CCCCOc1nc(N)c2[nH]c(=O)n(Cc3cccc(C(=O)OC)c3)c2n1` had a negative logarithm of the EC50 (pEC50) at Toll-like receptor 7 of 7.29. The same compound gave a half-life in data set [1] of over 98 min.

On to `CCCCOc1nc(N)c2[nH]c(=O)n(Cc3ccc(CC(=O)OC)cc3)c2n1`, for which the pEC50 on Toll-like receptor 7 was 7.99. The compound also gave a half-life in data set [1] of 21.9 min.

In turn, `COCCOc1nc(N)c2[nH]c(=O)n(Cc3ccccc3)c2n1` showed a pEC50 on Toll-like receptor 7 of 6.40.

The compound `CCCCOc1nc(N)c2nc(O)n(Cc3ccccc3)c2n1` had a negative-log EC50 (pEC50) on Toll-like receptor 7 of 7.20.

The compound `CCCCOc1nc(N)c2[nH]c(=O)n(Cc3cccc(C(C)C(=O)OC)c3)c2n1` (stereo unspecified) showed a pEC50 on Toll-like receptor 7 of 7.12. This compound also returned a half-life in data set [1] of over 98 min.

Consider `CCCCOc1nc(N)c2[nH]c(=O)n(Cc3cccc(CC(=O)OCC)c3)c2n1`, for which, on Toll-like receptor 7, the pEC50 is 6.73. Further, the half-life in data set [1] amounted to 9 min.
